Experimental data taken from ChEMBL document CHEMBL4385657, “A fragment-like approach to PYCR1 inhibition” (Bioorg Med Chem Lett, 2019).
Activity calls are given as the source filed them. No cut-off for these calls is given here.

Assays:
[1] = molecular target: T1, Pyrroline-5-carboxylate reductase 1, mitochondrial (Homo sapiens, UniProt P32322); assay: Inhibition of 6x-His-tagged and SUMO tagged human PYCR1 expressed in Escherichia coli BL21 (DE3) cells assessed as reduction in NADH oxidation incubated for 1 hr
T1 sequence (P32322 whole entry): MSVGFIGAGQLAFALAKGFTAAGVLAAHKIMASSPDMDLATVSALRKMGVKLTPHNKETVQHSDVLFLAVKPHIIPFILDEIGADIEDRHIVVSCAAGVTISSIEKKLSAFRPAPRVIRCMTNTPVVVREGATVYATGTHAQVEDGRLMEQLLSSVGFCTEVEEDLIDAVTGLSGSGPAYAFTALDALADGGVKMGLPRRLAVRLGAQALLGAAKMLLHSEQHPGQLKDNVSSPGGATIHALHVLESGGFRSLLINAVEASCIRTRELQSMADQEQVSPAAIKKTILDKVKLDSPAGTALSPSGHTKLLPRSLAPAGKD

[2] = system: SUM-159-PT; assay: Effect on phenylalanine content in human SUM159PT cells at 100 uM by LC-MS analysis relative to control; format: functional, cell-based
In short: (§1)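 Human breast cancer SUM-159-PT cells were incubated with test agent at 1, 5, 20 and 100 µM (or at 100 µM alone). The cells were then lysed, and proline and the essential amino acids were quantified by LC-MS. Each amino acid level was compared against an untreated control culture.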

[3] = system: SUM-159-PT; assay: Effect on methionine content in human SUM159PT cells at 100 uM by LC-MS analysis relative to control; format: functional, cell-based; in short: as §1
[4] = system: SUM-159-PT; assay: Effect on leucine content in human SUM159PT cells at 100 uM by LC-MS analysis relative to control; format: functional, cell-based; in short: as §1
[5] = system: SUM-159-PT; assay: Effect on tryptophan content in human SUM159PT cells at 100 uM by LC-MS analysis relative to control; format: functional, cell-based; in short: as §1
[6] = system: SUM-159-PT; assay: Effect on valine content in human SUM159PT cells at 100 uM by LC-MS analysis relative to control; format: functional, cell-based; in short: as §1
[7] = system: SUM-159-PT; assay: Effect on isoleucine content in human SUM159PT cells at 100 uM by LC-MS analysis relative to control; format: functional, cell-based; in short: as §1
[8] = system: SUM-159-PT; assay: Toxicity in human SUM159PT cells assessed as reduction in cell viability at 100 uM; format: cell-based
[9] = system: SUM-159-PT; assay: Effect on phenylalanine content in human SUM159PT cells at 1 to 100 uM by LC-MS analysis relative to control; format: ADME, cell-based; in short: as §1
[10] = system: SUM-159-PT; assay: Effect on methionine content in human SUM159PT cells at 1 to 100 uM by LC-MS analysis relative to control; format: ADME, cell-based; in short: as §1
[11] = system: SUM-159-PT; assay: Effect on leucine content in human SUM159PT cells at 1 to 100 uM by LC-MS analysis relative to control; format: ADME, cell-based; in short: as §1
[12] = system: SUM-159-PT; assay: Effect on tryptophan content in human SUM159PT cells at 1 to 100 uM by LC-MS analysis relative to control; format: ADME, cell-based; in short: as §1
[13] = system: SUM-159-PT; assay: Effect on valine content in human SUM159PT cells at 1 to 100 uM by LC-MS analysis relative to control; format: ADME, cell-based; in short: as §1
[14] = system: SUM-159-PT; assay: Effect on isoleucine content in human SUM159PT cells at 1 to 100 uM by LC-MS analysis relative to control; format: ADME, cell-based; in short: as §1
[15] = molecular target: T2, Amine oxidase [flavin-containing] B (Homo sapiens, UniProt P27338); assay: Inhibition of MAOB (unknown origin)
T2 sequence (P27338 whole entry): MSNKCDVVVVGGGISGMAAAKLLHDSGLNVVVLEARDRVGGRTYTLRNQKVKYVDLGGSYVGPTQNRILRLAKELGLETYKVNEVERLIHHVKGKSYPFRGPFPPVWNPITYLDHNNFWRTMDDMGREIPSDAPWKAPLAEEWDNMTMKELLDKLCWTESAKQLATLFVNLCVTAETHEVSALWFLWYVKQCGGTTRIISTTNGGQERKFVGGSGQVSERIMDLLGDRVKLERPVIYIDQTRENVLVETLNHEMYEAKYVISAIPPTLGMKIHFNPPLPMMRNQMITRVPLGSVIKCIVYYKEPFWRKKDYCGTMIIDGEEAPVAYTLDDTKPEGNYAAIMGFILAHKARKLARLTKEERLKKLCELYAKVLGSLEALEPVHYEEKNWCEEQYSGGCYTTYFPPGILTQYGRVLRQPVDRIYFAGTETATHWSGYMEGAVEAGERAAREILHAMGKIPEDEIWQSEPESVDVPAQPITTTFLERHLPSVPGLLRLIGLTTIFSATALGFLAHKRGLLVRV

Compound	IC50 [1]	other results
C#CCN(C)Cc1cccc([N+](=O)[O-])c1	394 µM	–
C#CCN(C)Cc1cc(Br)cs1	> 500 µM	–
C#CCN(C)Cc1ccc(Cl)cc1	13 µM	–
C#CCN(C)Cc1ccc(Cl)c(C(F)(F)F)c1	43 µM	–
C#CCN(CC)Cc1ccc(Br)cc1	58 µM	–
C#CCN(C)Cc1ccc([N+](=O)[O-])cc1	43 µM	–
C#CCN(Cc1ccc(Br)cc1)Cc1cc(C)no1	100 µM	–
C#CCN(C)Cc1ccc(-c2ccccc2)cc1	315 µM	–
CN(Cc1ccc(Br)cc1)CC1CC1	> 500 µM	–
C#CCN(CC(=O)OC(C)(C)C)Cc1ccc(Br)cc1	> 500 µM	–
C#CCN1CCc2cc(Br)ccc2C1	> 500 µM	–
C#CCN(C)Cc1ccc(Cl)cc1Cl	9.2 µM	–
CNCc1ccc(Br)cc1	161 µM	–
C#CCN(Cc1ccc(Br)cc1)CC1CC1	> 500 µM	–
C#CCN(C)Cc1ccc(OC)cc1OC	> 500 µM	–
C#CCN(Cc1ccc(Br)cc1)C(C)C	> 500 µM	–
C#CCN(C)Cc1ccc(Br)cc1	–	Activity [8]: Non-Toxic; Activity [9]: Non-Toxic; Activity [10]: Non-Toxic; Activity [11]: Non-Toxic; Activity [12]: Non-Toxic; Activity [13]: Non-Toxic; Activity [14]: Non-Toxic; IC50 [15]: 0.3 µM
C#CCN(C)Cc1ccccc1Br	200 µM	–

Compound	IC50 [1]	other results
C#CCN(C)Cc1ccccc1Cl	139 µM	–
C#CCN(C)Cc1ccc(C)cc1C	55 µM	–
C#CCN(C)CCc1ccc(Br)cc1	> 500 µM	–
C#CCN(C)Cc1ccc(-c2ccc(F)cc2)cc1	211 µM	–
C#CCN(C)Cc1ccc2ccccc2c1	21 µM	–
C#CCN(C)Cc1ccc(Cl)c(Cl)c1	13.6 µM	–
C#CCN(C)Cc1ccc(Br)cc1Cl	34 µM	–
CN(CC#Cc1ccccc1)Cc1ccc(Br)cc1	71 µM	–
C#CCCN(C)Cc1ccc(Br)cc1	> 500 µM	–
CC#CCN(C)Cc1ccc(Br)cc1	16 µM	–
C#CCN(C)Cc1cccc(Br)c1	276 µM	–
C#CCN(C)Cc1cc(C)no1	> 500 µM	–
C#CCN(C)Cc1ccc(C#N)cc1	> 500 µM	–
C#CCN(C)Cc1ccc(Br)cc1C	38 µM	–
C=CCN(C)Cc1ccc(Br)cc1	> 500 µM	–
C#CCN(C)Cc1ccc(C)cc1	40 µM	–
C#CCN(C)Cc1c(Cl)cccc1Cl	> 500 µM	–
C#CCN(C)Cc1ccc(Cl)cc1Br	66 µM	–

Second part, led by results:

IC50 [1]	Compound	other results
337 µM	CCCN(C)Cc1ccc(Br)cc1	–
65 µM	C#CCN(C)Cc1ccc(C(F)(F)F)cc1	–
38 µM	C#CCN(C)Cc1ccc(OC)cc1	–
> 500 µM	C#CCN(CCC=C)Cc1ccc(Br)cc1	–
9.7 µM	C#CCN(C)Cc1ccc(I)cc1	–
311 µM	C#CCN(C)Cc1ccc(F)cc1	–
42 µM	C#CCN(C)Cc1ccc(Br)cc1F	–
198 µM	C#CCN(C)Cc1ccccc1 [PARGYLINE]	Activity [2]: inactive; Activity [3]: inactive; Activity [4]: inactive; Activity [5]: inactive; Activity [6]: inactive; Activity [7]: inactive
52 µM	C#CCN(C)Cc1cccc(Cl)c1	–
> 500 µM	C#CCN(Cc1ccc(Br)cc1)S(C)(=O)=O	–
> 500 µM	C#CCN(C)Cc1cc(Cl)cc(Cl)c1	–
> 500 µM	C#CCN(C)Cc1ccccc1[N+](=O)[O-]	–
316 µM	C#CCN(C)C(C)c1ccc(Br)cc1 (centres undefined)	–
142 µM	C#CCN(C)Cc1ccc(C(C)C)cc1	–
228 µM	C#CCN(C)Cc1ccc(Br)cc1Br	–
> 500 µM	C#CCN1Cc2ccc(Br)cc2C1	–
92 µM	C#CCN(Cc1ccc(Br)cc1)Cc1ccc(Br)cc1	–
21 µM	C#CCN(C)Cc1ccc(Br)cc1OC	–
99 µM	C#CCNCc1ccc(Br)cc1	–
184 µM	C#CCN(C)Cc1ccc(C(C)=O)cc1	–
> 500 µM	C#CCN(Cc1ccc(Br)cc1)C(C)=O	–
> 500 µM	C#CCN(C)Cc1ccc(F)cc1Br	–
394 µM	C#CC(C)N(C)Cc1ccc(Br)cc1 (centres undefined)	–
> 500 µM	C#CCN(CCC)Cc1ccc(Br)cc1	–
> 500 µM	CN(Cc1ccccc1)Cc1ccc(Br)cc1	–
